Results: ChEMBL document CHEMBL1151753, “New benzylureas as a novel series of potent, nonpeptidic vasopressin V2 receptor agonists” (J Med Chem, 2008)
In brackets after ≈: the same amount, converted by molar mass. Activity calls are given as the source filed them. The rule behind the calls is not given here.

Assays:
Vasopressin V2 receptor [1] = target: T1, Vasopressin V2 receptor (Homo sapiens, UniProt P30518); experiment: Agonist activity at human vasopressin V2 receptor expressed in HEK293 cells assessed as increase in intracellular cAMP level by CRE-luciferase reporter gene assay; assay type: functional, cell-based
Method in brief: (§1)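 HEK293 cells grown to 70-80% confluency, transiently transfected with receptor plus pGL4 CRE-Luc reporter, incubated 24 h at 37 °C/5% CO2, plated at 10000 cells/well, a further 24 h. Compounds in 0.5 log serial dilutions in duplicate, final DMSO 0.1%. Luciferase read by luminescence after 5 h at 37 °C, expressed as % of 100 nM AVP control. 4-parameter logistic fit gave EC50, reported as geometric mean ± SD.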

Rattus norvegicus [2] = experiment: Antidiuretic effect in Long-Evans Brattleboro rat model assessed as inhibition of urine production at 1 mg/kg, po after 1 hr relative to control; assay type: functional
Method in brief: (§2)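 Brattleboro rats (Long-Evans hooded strain lacking circulating AVP, diabetes insipidus model) dosed orally in carboxymethyl cellulose. Voided urine collected and measured over 1 h periods and compared with vehicle-treated animals. At least six animals per group, data as means.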

Vasopressin V2 receptor [3] = target: Vasopressin V2 receptor (Rattus norvegicus, UniProt Q00788); experiment: Agonist activity at rat vasopressin V2 receptor expressed in HEK293 cells assessed as increase in intracellular cAMP level by CRE-luciferase reporter gene assay; assay type: functional, cell-based; method in brief: as §1
Oxytocin receptor = target: T2, Oxytocin receptor (Homo sapiens, UniProt P30559); experiment: Binding affinity to oxytocin receptor
T2 sequence (P30559 whole entry): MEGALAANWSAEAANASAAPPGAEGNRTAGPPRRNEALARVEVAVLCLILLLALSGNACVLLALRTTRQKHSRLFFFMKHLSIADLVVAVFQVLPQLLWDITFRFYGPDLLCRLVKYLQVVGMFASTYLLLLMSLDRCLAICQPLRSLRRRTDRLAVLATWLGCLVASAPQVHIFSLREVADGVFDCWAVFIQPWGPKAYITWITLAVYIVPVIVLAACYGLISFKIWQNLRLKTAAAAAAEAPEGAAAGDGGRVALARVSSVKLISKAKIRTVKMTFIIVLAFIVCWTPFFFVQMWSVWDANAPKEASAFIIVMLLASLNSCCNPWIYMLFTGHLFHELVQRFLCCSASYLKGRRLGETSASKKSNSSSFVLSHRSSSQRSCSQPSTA

[4] = target: Vasopressin V2 receptor (Rattus norvegicus) (UniProt Q00788); experiment: Agonist activity at rat vasopressin V2 receptor expressed in HEK293 cells assessed as increase in intracellular cAMP level by CRE-luciferase reporter gene assay relative to arginine vasopressin
Vasopressin V2 receptor [5] = target: T1, Vasopressin V2 receptor; experiment: Binding affinity to human vasopressin V2 receptor expressed in HEK293 cells by radioligand binding assay; assay type: cell-based
Rattus norvegicus [6] = experiment: Antidiuretic effect in Long-Evans Brattleboro rat model assessed as inhibition of urine production at 1 mg/kg, po in methylcellulose after 5 hrs; assay type: functional, organism-based; set-up: dose 1 mg/kg
[7] = target: Vasopressin V1a receptor (Homo sapiens) (UniProt P37288); experiment: Agonist activity at human vasopressin V1a receptor upto 10 uM by reporter gene assay; assay type: functional; method in brief: as §1
Vasopressin V2 receptor [8] = target: T1, Vasopressin V2 receptor; experiment: Agonist activity at human vasopressin V2 receptor expressed in HEK293 cells assessed as increase in intracellular cAMP level by CRE-luciferase reporter gene assay relative to arginine vasopressin; assay type: functional, cell-based; method in brief: as §1
[9] = target: T3, Vasopressin V1b receptor (Homo sapiens) (UniProt P47901); experiment: Agonist activity at human vasopressin V1b receptor upto 10 uM by reporter gene assay; assay type: functional; method in brief: as §1
T3 sequence (whole entry): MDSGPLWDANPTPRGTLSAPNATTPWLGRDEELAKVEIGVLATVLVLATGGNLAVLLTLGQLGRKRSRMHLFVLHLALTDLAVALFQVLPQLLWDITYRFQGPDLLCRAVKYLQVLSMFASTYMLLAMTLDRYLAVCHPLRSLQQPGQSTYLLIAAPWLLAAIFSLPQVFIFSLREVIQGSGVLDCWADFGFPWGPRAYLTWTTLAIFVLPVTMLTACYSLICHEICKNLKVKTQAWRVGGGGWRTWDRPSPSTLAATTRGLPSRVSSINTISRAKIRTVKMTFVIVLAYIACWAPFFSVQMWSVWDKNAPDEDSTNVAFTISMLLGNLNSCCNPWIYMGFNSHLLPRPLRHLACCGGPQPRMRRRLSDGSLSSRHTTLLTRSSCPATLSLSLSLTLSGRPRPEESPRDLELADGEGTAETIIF

Rattus norvegicus [10] = experiment: Antidiuretic effect in Long-Evans Brattleboro rat model assessed as inhibition of urine production at 3 mg/kg, po after 2 hrs; assay type: functional, organism-based; set-up: dose 3 mg/kg; method in brief: as §2
Rattus norvegicus [11] = experiment: Antidiuretic effect in Long-Evans Brattleboro rat model assessed as inhibition of urine production at 1 mg/kg, po after 1 to 2 hrs; assay type: functional, organism-based; set-up: dose 1 mg/kg; method in brief: as §2
[12] = Aqueous solubility of the compound; assay type: physicochemical; settings: water (aqueous)

Sequence of Vasopressin V2 receptor (Rattus norvegicus, UniProt Q00788) (Q00788 whole entry): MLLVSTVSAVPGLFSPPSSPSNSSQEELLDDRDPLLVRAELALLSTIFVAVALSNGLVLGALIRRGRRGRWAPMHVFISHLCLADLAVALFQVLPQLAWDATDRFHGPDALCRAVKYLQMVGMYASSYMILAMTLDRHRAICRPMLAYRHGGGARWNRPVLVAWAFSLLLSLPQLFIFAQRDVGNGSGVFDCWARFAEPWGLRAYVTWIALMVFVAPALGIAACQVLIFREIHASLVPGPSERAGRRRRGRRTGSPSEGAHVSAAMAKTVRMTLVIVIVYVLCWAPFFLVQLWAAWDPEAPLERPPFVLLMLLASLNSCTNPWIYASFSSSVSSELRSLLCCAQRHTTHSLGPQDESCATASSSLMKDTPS
T1 sequence (P30518 whole entry): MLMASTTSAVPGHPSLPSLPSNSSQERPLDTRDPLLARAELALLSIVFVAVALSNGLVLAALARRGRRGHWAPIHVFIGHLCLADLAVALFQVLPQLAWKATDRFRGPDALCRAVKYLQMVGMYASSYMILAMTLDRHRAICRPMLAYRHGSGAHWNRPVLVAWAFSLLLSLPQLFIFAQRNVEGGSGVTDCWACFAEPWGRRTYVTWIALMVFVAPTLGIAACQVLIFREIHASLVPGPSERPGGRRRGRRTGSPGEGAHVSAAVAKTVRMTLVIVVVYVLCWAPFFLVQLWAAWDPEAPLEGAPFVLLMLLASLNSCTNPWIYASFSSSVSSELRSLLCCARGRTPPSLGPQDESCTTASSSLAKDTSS
Sequence of Vasopressin V2 receptor (Rattus norvegicus) (Q00788 whole entry, looked up): as the sequence (Q00788 whole entry) above
Sequence of Vasopressin V1a receptor (Homo sapiens) (P37288 whole entry, looked up): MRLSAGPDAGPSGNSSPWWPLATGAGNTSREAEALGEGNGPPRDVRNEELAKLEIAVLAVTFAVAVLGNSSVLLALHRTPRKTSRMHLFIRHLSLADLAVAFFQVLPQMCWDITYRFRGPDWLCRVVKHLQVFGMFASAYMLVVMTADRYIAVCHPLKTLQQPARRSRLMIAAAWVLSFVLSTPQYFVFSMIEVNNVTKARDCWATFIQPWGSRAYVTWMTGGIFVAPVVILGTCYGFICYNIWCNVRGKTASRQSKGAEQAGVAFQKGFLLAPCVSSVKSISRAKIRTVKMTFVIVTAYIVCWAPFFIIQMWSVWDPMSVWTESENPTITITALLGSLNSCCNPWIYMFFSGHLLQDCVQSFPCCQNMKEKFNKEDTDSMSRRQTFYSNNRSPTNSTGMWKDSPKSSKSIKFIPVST

SMILES	EC50 (Vasopressin V2 receptor [1])	also measured
O=C(NCc1ccc(C(=O)N2CCCCc3ccccc32)c(Cl)c1)Nc1c(F)cccc1F	40 nM	–
COC(=O)[C@@H]1CCCN1C(=O)NCc1ccc(C(=O)N2CCCCc3ccccc32)cc1C	100 nM	–
Cc1cc(C(=O)N2CCc3cccn3-c3ccccc32)ccc1CNC(=O)N1CCC[C@H]1C(=O)N(C)C	140 nM	–
CO[C@@H]1C[C@@H](C(=O)N(C)C)N(C(=O)NCc2ccc(C(=O)N3CCCCc4ccccc43)cc2C)C1	4.7 nM	inhibition in vivo at 1 mg/kg (Rattus norvegicus [2]): 84%; EC50 (Vasopressin V2 receptor [3]): 65 nM
Cc1cc(C(=O)N2CCCC(O)c3ccccc32)ccc1CNC(=O)N1CCC[C@H]1C(=O)N(C)C (stereo partly specified)	230 nM	–
COc1cc(CNC(=O)Nc2c(F)cccc2F)ccc1C(=O)N1CCCCc2ccccc21	110 nM	–
Cc1cc(C(=O)N2CCCCc3ccccc32)ccc1CNC(=O)N1CCC[C@@H]1C(=O)N(C)C	380 nM	–
CCc1cc(C(=O)N2CCCCc3ccccc32)ccc1CNC(=O)Nc1c(F)cccc1F	10 nM	–
Cc1cc(C(=O)N2CCCCc3ccccc32)ccc1CNC(=O)NCC(=O)NCc1ccccc1	270 nM	–
Cc1cc(C(=O)N2Cc3cccn3Cc3ccccc32)ccc1CNC(=O)N1CCC[C@H]1C(=O)N(C)C	120 nM	–
Cc1cc(C(=O)N2CCCCc3ccccc32)ccc1CNC(=O)NCC(=O)OCc1ccccc1	730 nM	–
Cc1ccn(-c2ccc(C(=O)N3Cc4cccn4Cc4ccccc43)c(Cl)c2)n1	< 1 nM	–
COC(=O)CNC(=O)NCc1ccc(C(=O)N2CCCCc3ccccc32)cc1C	37 nM	–
O=C(NCc1ccc(C(=O)N2CCCCc3ccccc32)cc1)Nc1c(F)cccc1F	47 nM	Ki (Oxytocin receptor): > 10000 nM; Activity [4]: 30%
Cc1cc(C(=O)N2CCCCc3ccccc32)ccc1CNC(=O)N1CCC[C@H]1C(=O)OC(C)C	950 nM	–
Cc1cc(C(=O)N2CCCCc3ccccc32)ccc1CNC(=O)N1C[C@H](OCc2ccccc2)C[C@H]1C(=O)N(C)C	10 nM	–
Cc1cc(C(=O)N2CCCCc3ccccc32)ccc1CNC(=O)NCC(=O)O	180 nM	–
Cc1cc(C(=O)N2CCCCc3ccccc32)ccc1CNC(=O)Nc1ccc[nH]c1=O	140 nM	–
Cc1cc(C(=O)N2CCCCc3ccccc32)ccc1CNC(=O)NCC(=O)OC(C)(C)C	120 nM	–
Cc1cc(C(=O)N2CCCCc3ccccc32)ccc1CNC(=O)N1CC(F)(F)C[C@H]1C(=O)N(C)C	50 nM	–
O=C(NCc1ccc(C(=O)N2CCCCc3ccccc32)c(F)c1)Nc1c(F)cccc1F	180 nM	–
Cc1cc(C(=O)N2CCCCc3ccccc32)ccc1CNC(=O)N1C[C@H](OC(C)(C)C)C[C@H]1C(=O)N(C)C	46 nM	–
Cc1cc(C(=O)N2CCCCc3ccccc32)ccc1CNC(=O)NCC(N)=O	210 nM	–

SMILES	EC50 (Vasopressin V2 receptor [1])	also measured
Cc1cc(C(=O)N2CCCCc3ccccc32)ccc1CNC(=O)Nc1c(F)cccc1F	2.1 nM	inhibition in vivo at 1 mg/kg (Rattus norvegicus [2]): 0%; Ki (Oxytocin receptor): > 10000 nM; EC50 (Vasopressin V2 receptor [3]): 13 nM; Ki (Vasopressin V2 receptor [5]): 200 nM; Activity (Rattus norvegicus [6]): inactive
Cc1cc(C(=O)N2CCCCc3ccccc32)ccc1CNC(=O)N1C[C@H](O)C[C@H]1C(=O)N(C)C	2.3 nM	inhibition in vivo at 1 mg/kg (Rattus norvegicus [2]): 68%; EC50 (Vasopressin V2 receptor [3]): 41 nM
Cc1cc(C(=O)N2CCCC(C)c3ccccc32)ccc1CNC(=O)N1CCC[C@H]1C(=O)N(C)C (stereo partly specified)	220 nM	–
Cc1cc(C(=O)N2CCCCc3ccccc32)ccc1CNC(=O)NCC(=O)N1CCCCC1	150 nM	–
Cc1cc(C(=O)N2CCCCc3ccccc32)ccc1CNC(=O)Nc1ccccc1F	30 nM	–
Cc1cc(C(=O)N2CCCCc3ccccc32)ccc1CNC(=O)N1CCC[C@H]1C(=O)OC(C)(C)C	390 nM	–
CCOC(=O)CNC(=O)NCc1ccc(C(=O)N2CCCCc3ccccc32)cc1C	140 nM	–
Cc1cc(C(=O)N2CCCCc3ccccc32)ccc1CNC(=O)N1CCC[C@H]1C(=O)N(C)C [FEDOVAPAGON]	24 nM	inhibition in vivo at 1 mg/kg (Rattus norvegicus [2]): 81%; Activity [7]: inactive; Ki (Oxytocin receptor): > 10000 nM; EC50 (Vasopressin V2 receptor [3]): 150 nM; Ki (Vasopressin V2 receptor [5]): 2000 nM; Efficacy (Vasopressin V2 receptor [8]): 100%; Activity [9]: inactive; Activity (Rattus norvegicus [10]): Active
Cc1cc(C(=O)N2CCCCc3ccccc32)ccc1CNC(=O)N1CC(=O)C[C@H]1C(=O)N(C)C	27 nM	–
CCO[C@@H]1C[C@@H](C(=O)N(C)C)N(C(=O)NCc2ccc(C(=O)N3CCCCc4ccccc43)cc2C)C1	4.3 nM	inhibition in vivo at 1 mg/kg (Rattus norvegicus [2]): 60%; EC50 (Vasopressin V2 receptor [3]): 15 nM
Cc1cc(C(=O)N2CCCCc3ccccc32)ccc1CNC(=O)Nc1ccccc1	130 nM	–
Cc1cc(C(=O)N2CCCCc3ccccc32)ccc1CNC(=O)NCC(=O)N(C)C	58 nM	Activity (Rattus norvegicus [11]): Active; inhibition in vivo at 1 mg/kg (Rattus norvegicus [2]): 82%; EC50 (Vasopressin V2 receptor [3]): 50 nM; solubility [12]: 177 µg/mL (≈ 419 µM)
CCN(CC)C(=O)[C@@H]1CCCN1C(=O)NCc1ccc(C(=O)N2CCCCc3ccccc32)cc1C	350 nM	–
Cc1cc(C(=O)N2CCCCc3ccccc32)ccc1CNC(=O)NCC(=O)N1CCCC1	100 nM	–
Cc1cc(C(=O)N2CCCCc3ccccc32)ccc1CNC(=O)NCC(=O)Oc1ccccc1	820 nM	–
COC1(OC)C[C@@H](C(=O)N(C)C)N(C(=O)NCc2ccc(C(=O)N3CCCCc4ccccc43)cc2C)C1	20 nM	–
Cc1cc(C(=O)N2CCc3ccccc3-c3ccccc32)ccc1CNC(=O)N1CCC[C@H]1C(=O)N(C)C	84 nM	–
Cc1cc(C(=O)N2CCCC(F)(F)c3ccccc32)ccc1CNC(=O)N1CCC[C@H]1C(=O)N(C)C	1700 nM	–
Cc1cc(C(=O)N2CCCCc3ccccc32)ccc1CNC(=O)NCC(=O)OC(C)C	140 nM	–
Cc1cc(C(=O)N2CCCCc3ccccc32)ccc1CNC(=O)N1CCC[C@H]1C(=S)N(C)C	3.2 nM	–
Cc1cc(C(=O)N2CCCOc3ccccc32)ccc1CNC(=O)N1CCC[C@H]1C(=O)N(C)C	1000 nM	–
Cc1cc(C(=O)N2CCCCc3ccccc32)ccc1CNC(=O)N1CCC[C@H]1C(=O)O	680 nM	–
Cc1cc(C(=O)N2CCCCc3ccccc32)cc(C)c1CNC(=O)Nc1c(F)cccc1F	82 nM	–
